From PubChem BioAssay
Most compounds without a hit are left out; they make up all but 2.2% or so of the library.
MT stabilize HCS: microtubule stabilizers in HeLa cells, primary screen, imaging, high-content imaging; HeLa tubulin immunostaining HCS, 24 h; share of cells brighter than vehicle mean+2SD; % tubulin-high responders, % at 10 µM; 200,000 compounds, 0.83% hits;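 active = plate Z-score above 3 for both tubulin-high and condensed-nucleus cell shares, with cell loss under 80%, at 10 µM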;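 note: anti alpha tubulin signal scored within the nucleus-defined area of each cell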
Ba/F3 V617F tox: reduced viability of JAK2V617F-dependent Ba/F3 cells, primary screen, JAK2V617F inhibitor project, cell-based, Ba/F3 EpoR-JAK2V617F, luminescence; ATP luminescence; inhibition, % at 5.6 µM; 220,000 compounds, 1.1% hits;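 active = inhibition above the campaign mean plus 3 SD over all tested compounds, cut at about 24% in these data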;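 note: cytokine-independent growth of Ba/F3 cells driven by EpoR plus mutant JAK2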
APP transl inh: inhibitors of APP translation via 5'UTR reporter, primary screen, APP 5'UTR luciferase, SH-SY5Y cells; SH-SY5Y APP 5'UTR-luciferase reporter, luminescence; inhibition, % at 2 µM; 190,000 compounds, 0.82% hits; AID 1285, 2008;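 active = inhibition above a set limit, derived from the sample mean plus 3 SD, cut at about 45% in these data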
BaF3 tox: parental Ba/F3 cell viability inhibition, counter-screen for JAK2V617F inhibitor project, murine pro-B, CellTiter-Glo luminescence; AID 1486, 2009; 220,000 compounds, 1.1% hits; CellTiter-Glo ATP luminescence; inhibition, % at 5.6 µM;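 active = inhibition above a per-campaign cutoff, the mean inhibition of all tested compounds plus 3 SD, cut at about 27% in these data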
IEC-6 cytotox: cytotoxicity in IEC-6 intestinal epithelial cells, primary screen, cytotoxicity control for KLF5 inhibitor project, cell-based, luminescence | 290,000 compounds, 0.78% hits | inhibition, % at 5 µM | IEC-6 cytotoxicity, luminescence viability; in the data active = inhibition above about 22%
bCat nuc transl: modulators of beta-catenin nuclear translocation, primary screen, imaging, HeLa cells, immunofluorescence, high-content; AID 1665, 2009; nuclear translocation activity, % at 5 µM; 190,000 compounds, 0.3% hits;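 active = nuclear translocation activity above 50% at 5 µM, with a well cell count of 50 or more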;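 note: per-cell ratio of nuclear to cytoplasmic median beta-catenin stain intensity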
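Signal – beta-catenin immunofluorescence imaging with DAPI · Test system – human HeLa cell line · Dosing – 5 µM primary single dose, 0.1% DMSO, 0.02–20 µM confirmation series · Measure – % activation, nuclear-to-cytoplasmic median beta-catenin signal ratio per cell · Incubation – 24 h compound exposure at 37°C, 5% CO2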
Large screens that a line does not name were inactive.

CCOC(=O)/C=C(\C)Sc1cc(=O)oc2ccccc12	none
O=C(N/N=C/c1ccc(F)cc1)c1cc(-c2ccco2)nc2ccccc12	bCat nuc transl 53
CCn1cc(C(=O)NC(C)C23CC4CC(CC(C4)C2)C3)cn1 (centres undefined)	none
COc1ccc(CNC(=O)C/C(C)=N/NC(=O)Cc2ccc(OC)c(OC)c2)cc1	none
C/C(=N\NC(=O)c1cc(-c2cccs2)nc2ccccc12)c1ccccn1	APP transl inh 71
O=C(c1ccc(Cl)c(S(=O)(=O)N2CCCCCC2)c1)N1CCCC1	none (no result: MT stabilize HCS, APP transl inh)
COC(=O)CN(C#N)c1nc(NC(C)C)nc(OC)n1	Ba/F3 V617F tox 41, BaF3 tox 32
Cc1cc(C(=O)N/N=C/c2ccc(N(C)C)cc2)c2ccccc2n1	APP transl inh 46
NS(=O)(=O)c1ccc(NC(=O)/C(=C/c2ccncc2)NC(=O)c2ccccc2)cc1	none (no result: MT stabilize HCS, Ba/F3 V617F tox, APP transl inh, BaF3 tox, bCat nuc transl)
CN1/C(=C\C(=O)C(F)F)C(C)(C)c2ccccc21	none
Cc1ccc(NC(=S)/N=C(\N)Nc2nc(C)c3cc(C)ccc3n2)c(C)c1	Ba/F3 V617F tox 42.2, BaF3 tox 51.2
CCCc1nn(-c2cc(Cl)ccc2OC)c2c1C(=O)CC(C)(C)C2	MT stabilize HCS 12 (no result: bCat nuc transl)
COc1cccc(C2=CC(c3cccs3)n3nnnc3N2)c1 (centres undefined)	MT stabilize HCS 33
Cc1ccc(C(=O)NC(=S)/C=C2\N(C)c3ccccc3C2(C)C)cc1	BaF3 tox 36
O=C1C(Nc2ccccc2)=C(N2CCCCC2)C(=O)c2ccccc21	Ba/F3 V617F tox 98, BaF3 tox 102
OCCCCNCc1ccc(OCc2ccc(Cl)cc2Cl)cc1	Ba/F3 V617F tox 59.1, BaF3 tox 27.1
Cc1oc(-c2cccc(Cl)c2)nc1CN1CCC(C(=O)NCCCN2CCCC2=O)CC1	none (no result: bCat nuc transl)
COc1ccc(Cl)cc1N(CC(=O)N1CCCCCC1)S(C)(=O)=O	none (no result: MT stabilize HCS, Ba/F3 V617F tox, APP transl inh, BaF3 tox, bCat nuc transl)
C=C(C)COc1ccc(-c2n[nH]c(C)c2Oc2ccccc2OC)c(O)c1	none
NC(=O)c1ccc(N=Nc2c(-c3ccccc3)[nH]n(-c3ccccc3)c2=O)cc1	APP transl inh 69
Cc1cc(C)nc(-n2nc(C)cc2NC(=O)CN2CCCC2)n1	none
COc1cc(S(=O)(=O)Nc2cccc(C)c2)ccc1N=Cc1c(C)[nH]n(-c2ccccc2)c1=O	MT stabilize HCS 18.3
Cc1ccc2nc(/C(C#N)=C/c3cn[nH]c3-c3ccc(F)cc3)[nH]c2c1	MT stabilize HCS 36, bCat nuc transl 100
Cc1noc(C)c1COc1cccc(C(=O)OC(C)C(=O)Nc2ccc3c(c2)OCO3)c1 (centres undefined)	MT stabilize HCS 25.5, bCat nuc transl 95.0
Cc1nc(N2CCC(C)CC2)c2oc3ccccc3c2n1	MT stabilize HCS 24
CCNc1ccc(C(=O)NN=C2CCCC2)cc1[N+](=O)[O-]	APP transl inh 65
Cc1[nH]n(C2=NCCS2)c(=O)c1N=Nc1cccc(C(F)(F)F)c1	APP transl inh 53.1
CC(C)[C@H](NC(=O)[C@@H]1CSC2c3ccccc3C(=O)N21)C(=O)NCc1ccncc1 (some centres undefined)	none (no result: MT stabilize HCS, Ba/F3 V617F tox, APP transl inh, BaF3 tox, bCat nuc transl)
NC(=O)c1c(NC(=O)CSc2nnc(-c3ccco3)n2-c2ccccc2)sc2c1CCC2	MT stabilize HCS 23
O=C(CNc1cccc2ccccc12)N/N=C/C(Br)=C/c1ccccc1	MT stabilize HCS 48
Cc1nn(-c2ccccc2)c2[nH]c(=O)c(CNc3ccc(N4CCOCC4)cc3)cc12	MT stabilize HCS 52
CCc1ccc2nc(N=C(N)N)nc(C)c2c1	Ba/F3 V617F tox 50, BaF3 tox 45
COc1ccc(-c2cc(C(=O)O)[nH]n2)cc1OC	none
CC1=NNC(=O)C1CCC(=O)N/N=C/C(Br)=C/c1ccccc1 (centres undefined)	APP transl inh 82
COc1ccccc1NC(=O)CCNC(=O)c1ccc(C)cc1	none (no result: MT stabilize HCS, Ba/F3 V617F tox, APP transl inh, BaF3 tox, bCat nuc transl)
O=C(N/N=C/c1ccc2c(c1)OCO2)c1cc(-c2ccccc2Cl)nc2ccccc12	none (no result: bCat nuc transl)
CCNC(=O)C1CCCN1S(=O)(=O)c1ccc2ccccc2c1 (centres undefined)	none (no result: MT stabilize HCS, Ba/F3 V617F tox, APP transl inh, BaF3 tox, bCat nuc transl)
COc1ccccc1N(C(=O)CNC(=O)c1ccco1)C(C(=O)NCC1CCCO1)c1ccccc1 (centres undefined)	none (no result: MT stabilize HCS, Ba/F3 V617F tox, APP transl inh, BaF3 tox, bCat nuc transl)
CCCCCNC(=O)Cn1c(=O)c2c(ncn2CC(C)C)n(Cc2ccccc2)c1=O	none (no result: MT stabilize HCS, Ba/F3 V617F tox, APP transl inh, BaF3 tox, bCat nuc transl)
Cc1cccc(OCC(=O)Nc2nnc(S(=O)(=O)N3CCCCCC3)s2)c1	none (no result: MT stabilize HCS, Ba/F3 V617F tox, APP transl inh, BaF3 tox, bCat nuc transl)
Cc1nc(/N=C(\N)NC(=O)c2ccccc2)nc2ccccc12	none
CCOC(=O)C1=C(C)NC2=C(C(=O)CC(c3cccs3)C2)C1c1cccs1 (centres undefined)	MT stabilize HCS 18
C[N+]1(CC(=O)NNc2c3ccccc3nc3ccccc23)CCOCC1	BaF3 tox 29
CC(/C=N/NC(=O)CSc1nc2ccccc2n1C)=C\c1ccco1	MT stabilize HCS 17
CC(C)C(=O)NC(=S)/C=C1/N(C)c2ccccc2C1(C)C	Ba/F3 V617F tox 30, BaF3 tox 57
COc1ccccc1CNC(=O)C(=O)NCC1OCCN1S(=O)(=O)c1ccc(Br)cc1 (centres undefined)	none (no result: MT stabilize HCS, Ba/F3 V617F tox, APP transl inh, BaF3 tox, bCat nuc transl)
O=C(NC12CC3CC(CC(C3)C1)C2)c1c(Cl)cccc1Cl	none (no result: MT stabilize HCS, Ba/F3 V617F tox, APP transl inh, BaF3 tox, bCat nuc transl)
CC1CCc2cc(F)ccc2N1C(=O)c1ccc2c(c1)OCO2 (centres undefined)	Ba/F3 V617F tox 32.3, BaF3 tox 35.9 (no result: bCat nuc transl)
O=C(N/N=C/c1ccco1)c1cc(-c2cccc(Br)c2)nc2ccccc12	none (no result: bCat nuc transl)
Cc1ccc(NC2=C(N3CCCCC3)C(=O)c3ccccc3C2=O)cc1	Ba/F3 V617F tox 96, BaF3 tox 98
Cc1ccc(/C=N/NC(=O)c2cc(-c3cccnc3)nc3ccccc23)cc1	APP transl inh 68, bCat nuc transl 83
COc1cc(NC(=O)CSCc2ccccc2)c(C(=O)O)cc1OC	none (no result: MT stabilize HCS, Ba/F3 V617F tox, APP transl inh, BaF3 tox, bCat nuc transl)
Cc1ccc(C(=O)/C=C/C(=O)c2ccc(C)cc2)cc1	APP transl inh 66
Nc1nonc1C(=O)NCCNCc1ccccc1OCc1ccccc1F	none
CCn1nc(C)cc1C(=O)N1CCCC(N2CCN(Cc3ccc4c(c3)OCO4)CC2)C1 (centres undefined)	none (no result: MT stabilize HCS, Ba/F3 V617F tox, APP transl inh, BaF3 tox, bCat nuc transl)
CCCC1CCc2c(sc(NC(=O)OCC)c2C#N)C1 (centres undefined)	MT stabilize HCS 51.9
CC(C)c1cc(C(=O)Nc2cc(Cl)ccc2O)no1	BaF3 tox 37
CC(C)/C=C/C(=O)N1CCCC(N2CCN(c3ccccc3F)CC2)C1 (centres undefined)	none (no result: MT stabilize HCS, Ba/F3 V617F tox, APP transl inh, BaF3 tox, bCat nuc transl)
O=c1c2ccccc2ncn1Cc1ccc(Cl)c(Cl)c1	none (no result: MT stabilize HCS, Ba/F3 V617F tox, APP transl inh, BaF3 tox, bCat nuc transl)
Cc1cc(C)c(S(=O)(=O)/N=C2/C=C(Sc3ncn[nH]3)C(=O)c3ccccc32)cc1C	Ba/F3 V617F tox 41, APP transl inh 89
O=C(NC1CC1)C1CCCN1S(=O)(=O)c1ccc2ccccc2c1 (centres undefined)	MT stabilize HCS 24.4
